From ChEMBL document CHEMBL1153441 (J Med Chem, 2009)

Columns and labels:
[1] = biological target: T1, 5-hydroxytryptamine receptor 1A (Homo sapiens, UniProt P08908); test: Displacement of [3H]8-OH-DPAT from human recombinant 5HT1A receptor expressed in HEK293 cells; type: cell-based
T1 sequence (P08908 whole entry): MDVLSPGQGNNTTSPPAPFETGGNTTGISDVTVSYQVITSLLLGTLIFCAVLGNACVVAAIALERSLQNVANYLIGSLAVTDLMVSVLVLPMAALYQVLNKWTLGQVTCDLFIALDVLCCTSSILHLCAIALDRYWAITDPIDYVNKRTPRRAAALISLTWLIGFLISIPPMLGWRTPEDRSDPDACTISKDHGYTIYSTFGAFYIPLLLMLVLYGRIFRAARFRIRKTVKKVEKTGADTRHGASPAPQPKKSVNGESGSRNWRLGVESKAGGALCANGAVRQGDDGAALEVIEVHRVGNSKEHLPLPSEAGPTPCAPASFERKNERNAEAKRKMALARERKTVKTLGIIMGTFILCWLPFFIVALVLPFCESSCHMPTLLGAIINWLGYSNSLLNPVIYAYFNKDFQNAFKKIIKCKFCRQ
Procedure, shortened: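 Membranes from HEK-293 cells expressing human 5-HT1A receptor were incubated in the dark with 4.9 nM [3H]-8-OH-DPAT for 120 min at 37 °C in 50 mM Tris-HCl, 5 mM MgSO4, pH 7.4. Nonspecific binding was taken with 10 µM 5-HT. Filters were presoaked in 0.5% PEI, and bound radioactivity was counted by scintillation. Compounds were screened at 1 µM, then given six-point curves; Ki was derived by Cheng-Prusoff. Triplicates, 2-4 experiments.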

[2] = biological target: T2, 5-hydroxytryptamine receptor 7 (Homo sapiens, UniProt P34969); test: Displacement of [3H]LSD from human recombinant 5HT7 receptor expressed in CHOK1 cells; type: cell-based, CHO-K1
Procedure, shortened: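 Transfected CHO-K1 membranes in 50 mM Tris-HCl, 10 mM MgSO4, 0.5 mM EDTA, pH 7.4, incubated 120 min at 27 °C with 3 nM [3H]LSD; nonspecific binding with 25 µM clozapine. Ligands screened at 1 µM, then six-concentration curves if displacement over 55%.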

Homo sapiens = species: Homo sapiens; test: Selectivity for human recombinant 5HT7 receptor over human recombinant 5HT1A receptor
[3] = biological target: T2, 5-hydroxytryptamine receptor 7; test: Antagonist activity at human recombinant 5HT7 receptor expressed in CHOK1 cells assessed as inhibition of serotonon-induced increase in cAMP levels by HTRF assay; type: functional, cell-based; settings: CHO-K1
[4] = biological target: T2, 5-hydroxytryptamine receptor 7; test: Agonist activity at human recombinant 5HT7 receptor expressed in CHOK1 cells assessed as increase in cAMP levels by HTRF assay; type: functional, cell-based, CHO-K1
[5] = biological target: T2, 5-hydroxytryptamine receptor 7; test: Agonist activity at human recombinant 5HT7 receptor expressed in CHOK1 cells assessed as increase in cAMP levels by HTRF assay relative to serotonin; type: functional, cell-based; settings: CHO-K1
[6] = biological target: T2, 5-hydroxytryptamine receptor 7; test: Antagonist activity at human recombinant 5HT7 receptor expressed in CHOK1 cells assessed as inhibition of serotonon-induced increase in cAMP levels by HTRF assay relative to untreated control; type: functional, cell-based, CHO-K1
[7] = biological target: T3, 5-hydroxytryptamine receptor 1A (Homo sapiens) (UniProt P08908); test: Displacement of [3H]8-OH-DPAT from human recombinant 5HT1A receptor expressed in HEK293 cells at 1 uM; type: cell-based
T3 sequence (whole entry): T1 sequence (P08908 whole entry)
Procedure, shortened: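 Membranes from transfected HEK-293 cells in 50 mM Tris-HCl, 5 mM MgSO4, pH 7.4, incubated in the dark 120 min at 37 °C with 4.9 nM [3H]8-OH-DPAT and 1 µM ligand (hydrochloride salt), triplicate. Nonspecific binding with 10 µM 5-HT. Filtration on 0.5% PEI-soaked filters, ice-cold Tris washes, scintillation counting; percent displacement.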

T2 sequence (P34969 whole entry): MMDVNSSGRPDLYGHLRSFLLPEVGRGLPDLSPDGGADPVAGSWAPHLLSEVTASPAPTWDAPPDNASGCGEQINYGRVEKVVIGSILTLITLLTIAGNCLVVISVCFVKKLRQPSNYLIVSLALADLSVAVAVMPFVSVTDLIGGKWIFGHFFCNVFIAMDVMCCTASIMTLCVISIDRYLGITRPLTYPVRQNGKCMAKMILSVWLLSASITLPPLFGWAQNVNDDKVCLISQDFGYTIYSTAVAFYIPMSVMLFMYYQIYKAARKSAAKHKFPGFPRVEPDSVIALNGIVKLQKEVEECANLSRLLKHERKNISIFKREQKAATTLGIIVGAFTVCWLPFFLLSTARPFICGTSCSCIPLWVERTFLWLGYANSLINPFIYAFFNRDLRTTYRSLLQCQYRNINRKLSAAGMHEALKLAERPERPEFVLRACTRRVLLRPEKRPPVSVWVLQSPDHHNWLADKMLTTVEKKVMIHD

Structure (SMILES) | Ki [1] | Ki [2] | also measured
O=C1c2ccccc2CN1CCCCCN1CCN(c2ccccc2)CC1 | > 1 µM | 0.203 µM | 
O=C1Cc2ccccc2N1CCCCN1CCN(c2cccc3ccccc23)CC1 | 0.022 µM | 0.047 µM | 
O=C1Cc2ccccc2N1CCCCCN1CCN(c2cccc3[nH]cnc23)CC1 | 0.0181 µM | 0.068 µM | 
COc1ccccc1N1CCN(CCCCN2C(=O)Cc3ccccc32)CC1 | > 1 µM | 0.032 µM | 
O=C1Cc2ccccc2N1CCCCN1CCC(c2ccccc2)CC1 | > 1 µM | 0.16 µM | 
O=C1Cc2ccccc2N1CCCCN1CCc2ccccc2C1 | 0.219 µM | 0.007 µM | Ratio Ki (Homo sapiens): 31; Activity [3]: Dose-dependent effect; EC50 [4]: 0.31 µM; Activity ([4]; CHO-K1): Dose-dependent effect; Activity [5]: 40%
O=C1Cc2ccccc2N1CCN1CCc2ccccc2C1 | > 1 µM | 0.35 µM | 
O=C1Cc2ccccc2N1CCCCN1CCN(c2ccccc2)CC1 | 0.124 µM | 0.074 µM | 
O=C1Cc2ccccc2N1CCCCCN1CCN(c2cccc3ccccc23)CC1 | 0.016 µM | 0.069 µM | 
O=C1Cc2ccccc2N1CC#CCN1CCN(c2cccc3ccccc23)CC1 | 0.026 µM | > 1 µM | 
O=C1Cc2ccccc2N1CCCN1CCc2ccccc2C1 | > 1 µM | 0.105 µM | 
O=C1Cc2ccccc2N1Cc1cccc(CN2CCN(c3cccc4ccccc34)CC2)c1 | > 1 µM | > 1 µM | 
O=C1Cc2ccccc2N1CCCCCN1CCN(c2ccccc2)CC1 | > 1 µM | 0.063 µM | 
CN1C[C@@H](NS(=O)(=O)N(C)C)C[C@@H]2c3cccc4c3c(cn4C)C[C@H]21 [MESULERGINE] |  |  | IC50 [6]: 0.12 µM
O=C1Cc2ccccc2N1C/C=C\CN1CCN(c2cccc3ccccc23)CC1 | 0.0115 µM | 0.25 µM | 
O=C1Cc2ccccc2N1CCCCN1CCCC(c2ccccc2)C1 (stereo not drawn) | > 1 µM | 0.193 µM | 
O=C1Cc2ccccc2N1Cc1ccc(CN2CCN(c3cccc4ccccc34)CC2)cc1 | 0.181 µM | > 1 µM | 
O=C1c2ccccc2CN1CCCCN1CCN(c2ccccc2)CC1 | 0.36 µM | > 1 µM | 
COc1ccccc1N1CCN(CCCCN2Cc3ccccc3C2=O)CC1 | > 1 µM | 0.158 µM | 
COc1ccccc1N1CCN(CCCCCN2C(=O)Cc3ccccc32)CC1 | > 1 µM | 0.063 µM | 
O=C1c2cccc3cccc(c23)N1CCCCCN1CCN(c2ccccc2)CC1 [UCM-5600] |  | 0.089 µM | Activity [7]: 92%
O=C1Cc2ccccc2N1C/C=C/CN1CCN(c2cccc3ccccc23)CC1 | 0.039 µM | 0.069 µM | 
